Screening data deposited in PubChem by several laboratories.
A selection: hits, their analogues and other compounds. The true share with any hit is near 2.5%.
Beta2AR agonist: beta2AR agonists driving receptor internalization, primary screen, cell-based, FAP fluorogen, flow cytometry; Beta-2 adrenergic receptor (Homo sapiens), P07550; Am2.2-beta2AR cells; response, % (test concentration not listed); 340,000 compounds, 0.43% hits; AID 504454, 2011;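 active = response above a set limit, near 3 SD of response in nonfluorescent compounds, cut at about 42% in these data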
Target sequence (P07550 whole entry, looked up): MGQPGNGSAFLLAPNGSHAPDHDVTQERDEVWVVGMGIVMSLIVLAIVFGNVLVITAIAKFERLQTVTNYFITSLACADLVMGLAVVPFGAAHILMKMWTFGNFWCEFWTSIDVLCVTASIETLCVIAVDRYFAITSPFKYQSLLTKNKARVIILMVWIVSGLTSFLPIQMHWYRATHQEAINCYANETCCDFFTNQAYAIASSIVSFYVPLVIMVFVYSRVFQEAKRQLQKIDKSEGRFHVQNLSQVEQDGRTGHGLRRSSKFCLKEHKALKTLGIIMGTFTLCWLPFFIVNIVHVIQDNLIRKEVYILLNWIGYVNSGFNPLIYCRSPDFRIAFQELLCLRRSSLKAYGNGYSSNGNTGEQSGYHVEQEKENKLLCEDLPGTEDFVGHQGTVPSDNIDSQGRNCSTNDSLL
NadD inh: inhibitors of S. aureus NadD, primary screen, biochemical, colorimetric, uHTS; inhibition, % at 20 µM; 360,000 compounds, 0.78% hits; Nicotinate-nucleotide adenylyltransferase NadD (Staphylococcus aureus N315); purified NadD enzyme, colorimetric absorbance read-out; in the data active = inhibition above about 26%
SENP1 inh: human SENP1 catalytic domain inhibitors, primary screen, biochemical, FRET, uHTS. Sentrin-specific protease 1 (Homo sapiens), Q9P0U3. recombinant SENP1 catalytic domain, CyPet-SUMO1-YPet FRET cleavage. inhibition, % at 10 µM. 360,000 compounds, 0.21% hits. AID 624204, 2012;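 active = inhibition at least 30% at 10 µM, raw YFP signal under a set limit, fluorescence ratio 0.5 to 1.5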
Target sequence (Q9P0U3 419-644 limits assumed): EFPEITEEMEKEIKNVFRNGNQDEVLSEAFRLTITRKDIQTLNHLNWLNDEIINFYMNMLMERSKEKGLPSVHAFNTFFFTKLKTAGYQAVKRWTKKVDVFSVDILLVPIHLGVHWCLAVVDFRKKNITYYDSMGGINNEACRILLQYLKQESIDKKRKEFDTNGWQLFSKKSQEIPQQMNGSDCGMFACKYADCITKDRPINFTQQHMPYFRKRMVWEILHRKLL
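system = hSENP1 catalytic domain, recombinant | reagent = SFCypet-SUMO1-SFYpet substrate at 25 nM | doses = one dose per compound, 10 µM, 0.5% DMSO | incubation = enzyme reaction for 50 min at room temperature, dark | measured by = FRET, CFP and YFP emission | controls = no-enzyme low, enzyme-DMSO high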
ABHD5-PLIN5 inh: ABHD5-PLIN5 interaction inhibitors, primary screen, cell lysate, split luciferase complementation, luminescence; Split G. princeps luciferase complementation, 4 h; inhibition, % at 4 µM; 360,000 compounds, 0.78% hits; AID 602281, 2012;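 active = inhibition above the mean inhibition across every tested compound plus 3 SD, cut at about 22% in these data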
GRK2 inh: compounds blocking aptamer binding on GRK2 – biochemical, human GRK2, bead flow cytometry, HTS, primary screen; Beta-adrenergic receptor kinase 1 (Homo sapiens), P25098; FAM-aptamer displacement from GRK2; inhibition of aptamer binding, % at 10 µM; 330,000 compounds, 0.59% hits; AID 488847, 2010;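 active = inhibition of aptamer binding above 40%, roughly 3 SD of noise, on plates passing a quality check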;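 note: median bead fluorescence of bound FAM aptamer so fluorescent compounds give negative values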
GRK2 inh confirm: GRK2 aptamer-displacing inhibitors, retest, confirmation, biochemical, cherry pick 1, bead flow cytometry; shares compounds with GRK2 inh; bead-bound GRK2, FAM-aptamer displacement; aptamer displacement, % at 10 µM; 2,000 compounds, 4% hits; AID 504451, 2011;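 active = aptamer displacement above 40%, near three times the noise of non-fluorescent compounds, on plates passing quality checks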;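 note: negative values mostly reflect intrinsic compound fluorescence rather than true enhancement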
Aptamer quench: counter-screen for GRK2 aptamer inhibitors: fluorescent aptamer quenchers | shares compounds with GRK2 inh | Fluorescent RNA aptamer beads, quenching, flow cytometry; stronger effect = higher value | fluorescence change (kMESF span), kMESF (concentration not given with the values) | 110 tested, under 10 active | AID 504521;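 active = compounds whose bead fluorescence drops by more than 37 kMESF across the dose range, marking them as dye quenchers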
FAM quench CP1: counter-screen for GRK2 aptamer inhibitors: fluorescent aptamer quenchers. fluorescence response (% of DMSO), % at 10 µM. Carboxyfluorescein RNA aptamer on beads, flow cytometry quenching; stronger effect = lower value. shares compounds with GRK2 inh. 2,000 tested, under 10 active. AID 504580;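 active = compounds that quench the bead-bound fluorescent RNA probe, cutting fluorescence to under half of the solvent control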;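 note: counterscreen run without GRK2 so only probe quenching by compound is measured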
GRK2 confirm 2: GRK2 aptamer-displacing inhibitors, hit retest, confirmation, biochemical, cherry pick 2, bead flow cytometry; shares compounds with GRK2 inh; inhibition of aptamer binding, % at 10 µM; 360 tested, under 10 active; bead-bound GRK2, FAM-aptamer displacement;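 active = inhibition of aptamer binding above 40%, about triple the noise seen with nonglowing compounds, on plates passing quality control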;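 note: negative values mostly come from compounds that fluoresce themselves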
FAM quench SP: aptamer fluorescence quenching in GRK2 counter-screen; shares compounds with GRK2 inh; carboxyfluorescein RNA aptamer beads, flow cytometry quenching; stronger effect = lower value; fluorescence response vs DMSO, % at 10 µM; 360 tested, under 10 active; AID 588494;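 active = response vs DMSO under 50%, meaning signal dropped by over half, treated as fluorescence quencher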;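 note: labelled aptamer on streptavidin beads without GRK2 as a quench counter-screen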
Each line names hits and unclear results; the compound was inactive in the other large screens (follow-up assays come after a bar, where shown).

COc1ccc(-c2ccc3[nH]c4c(c3c2)CCN2C(=O)[C@@H]([C@H](C)O)[C@@H](N(C)C(=O)Nc3ccc(F)cc3)C[C@@H]42)cc1	none (no result: Beta2AR agonist, GRK2 inh)
CCn1c(=N)n(CC(=O)c2ccc(Cl)c(Cl)c2)c2ccccc21	none
c1ccc2sc(N3CN(CCN4CCOCC4)CN(c4nc5ccccc5s4)C3)nc2c1	none | GRK2 inh confirm inactive | FAM quench CP1 inactive
O=C(CC1SC(N2CCCCC2)=NC1=O)Nc1cccc(C(=O)NCc2ccc(F)cc2)c1 (centres undefined)	none (no result: GRK2 inh) | GRK2 inh confirm inactive | Aptamer quench inactive | FAM quench CP1 inactive
Cc1ccc(C(=O)Nc2ccc(N3CCN(C)CC3)cc2)c(Cl)c1	GRK2 inh 49 | GRK2 inh confirm inactive | FAM quench CP1 inactive
COc1ccc(/C=C/C(=O)Oc2ccc(C)c(C)c2)cc1OC	none
O=C1C(=O)N(CCCO)C(c2ccc(Br)cc2)/C1=C(\O)c1ccc(Br)cc1 (centres undefined)	none
Cc1cc(S(=O)(=O)Nc2ccc(C(=O)NCC(C)(C)N3CCOCC3)cc2)ccc1F	none
C#CCOCCOCCOCCNc1nc(N2CCOCC2)nc(N2CCN(C(=O)CCCCCCCCCCNC(=O)[C@H](CO)n3cc(CCCSC)nn3)CC2)n1	GRK2 inh 50 | GRK2 inh confirm inactive | FAM quench CP1 inactive
CCCCCC/C=C/c1ccc([C@H]2[C@H]3C=CC[C@@H](C)[C@@H]3C(=O)N2Cc2ccccc2)c(F)c1	none | GRK2 inh confirm inactive | FAM quench CP1 inactive
CCc1noc(C)c1C(=O)Nc1nnc(C2CCCCC2)s1	none (no result: Beta2AR agonist, NadD inh, SENP1 inh, ABHD5-PLIN5 inh)
CCN1C(=O)[C@H]2[C@@H](c3ccc(-c4ccc(Cl)c(Cl)c4)c(OC)c3)N[C@@](Cc3ccccc3)(C(=O)OC)[C@H]2C1=O	none
CCOC(=O)C1=C(Cc2ccc(C)cc2)C(=O)c2ccccc2C1=O	none (no result: Beta2AR agonist, NadD inh, SENP1 inh, ABHD5-PLIN5 inh)
COCCCNCCCCOc1ccc(Br)cc1Cl	GRK2 inh 41 | GRK2 confirm 2 inactive | FAM quench SP inactive
Cc1nn(-c2cccc(Cl)c2)nc1C(=O)Nc1cccc(C(=O)NC2CC2)c1	none | GRK2 inh confirm inactive | FAM quench CP1 inactive
CCC1CCCCN1Cc1nc2c(c(=O)n(C)c(=O)n2C)n1CC(C)C (centres undefined)	none | GRK2 inh confirm inactive | FAM quench CP1 inactive
CC1CN(C(=O)c2ccc(NS(=O)(=O)c3ccc(C(C)(C)C)cc3)cc2)CC(C)O1 (centres undefined)	none (no result: GRK2 inh)
O=C(COc1ccc(/C=N/NC(=O)c2ccncc2)cc1)Nc1ccccc1	GRK2 inh 95 | GRK2 inh confirm inactive | FAM quench CP1 inactive
O=C(c1ccc(CSc2nc3ccncc3[nH]2)cc1)N1CCCCCC1	GRK2 inh 68.0 | GRK2 inh confirm inactive | FAM quench CP1 inactive
O=C(Nc1nccs1)c1cccc(NC(=O)C(F)(F)F)c1	none
CC(=O)c1cccc(NC(=O)c2cc(-c3ccc(C)cc3)on2)c1	none | GRK2 inh confirm inactive | FAM quench CP1 inactive
Cc1cc(-c2cccnc2)c(C#N)c(SCc2cccc(F)c2)n1	none
COc1ccc(OC)c(C2=NO[C@@H]3C(=O)N(c4cc(Cl)ccc4OC)C(=O)[C@H]23)c1	none | GRK2 confirm 2 inactive | FAM quench SP inconclusive
O=C1C=CC(=O)N1Cc1ccncc1	none (no result: GRK2 inh)
Cc1ccc(C(=O)COC(=O)COc2ccccc2[N+](=O)[O-])s1	none
O=C(CCNC(=O)c1ccc(Br)cc1)Nc1ncccc1O	none
CCCCCCn1c(CN2CCCCC2CC)nc2c1c(=O)n(C)c(=O)n2C (centres undefined)	none | GRK2 inh confirm inactive | FAM quench CP1 inactive
O=C(O)c1ccccc1C(=O)OCCCc1ccncc1	none
CC(Oc1ccccc1)C(=O)N=C1SC2CS(=O)(=O)CC2N1c1ccc(F)cc1 (centres undefined)	none
O=C(O)[C@H](Cc1ccccc1)NC(=O)N1CCN(c2ccc(F)cc2)CC1	GRK2 inh 93.0 | GRK2 inh confirm inactive | FAM quench CP1 inactive
COc1ccc(-c2ccc(N3C(c4ccsc4)=Cc4ccc(F)cc4C3c3c[nH]c4ccccc34)cc2)cc1 (centres undefined)	none (no result: Beta2AR agonist, GRK2 inh)
O=C(CC1C(=O)NCCN1Cc1ccccc1C(F)(F)F)NCCN1CCCCC1=O (centres undefined)	none
O=C(O)C1C2C=CC(CC2)C1C(=O)O (centres undefined)	GRK2 inh 60.0 | GRK2 inh confirm 51.6 | Aptamer quench inactive | FAM quench CP1 inactive
COc1ccc(CCNC(=O)CSc2ccc3nnc(CCNC(=O)c4ccc(C)cc4)n3n2)cc1OC	GRK2 inh 61 | GRK2 confirm 2 inactive | FAM quench SP inactive
COc1cc(/C=C/CNC[C@H]2O[C@@H](n3ccc(=O)[nH]c3=O)[C@H](O)[C@@H]2O)ccc1O	none (no result: GRK2 inh)
O=C1C(=O)c2ccc(-c3ccccc3)cc2-c2ccccc21	Beta2AR agonist 61, GRK2 inh 66 | GRK2 inh confirm inactive | FAM quench CP1 inactive
Cn1c(C(=O)N2CCCC(C(=O)NCCCSC3CCCCC3)C2)cc2sccc21 (centres undefined)	none | GRK2 inh confirm inactive | FAM quench CP1 inactive
O=C(COc1ccc(Cl)cc1Cl)N1CCN(c2ccccn2)CC1	none
Cc1cc(OCC(=O)N(Cc2ccco2)c2c(N)n(Cc3ccccc3)c(=O)[nH]c2=O)ccc1Cl	none | GRK2 inh confirm inactive | FAM quench CP1 inactive
COc1ccc(N2CCN(C(=O)NC(=O)c3ccccc3)CC2)cc1	GRK2 inh 57 | GRK2 confirm 2 inactive | FAM quench SP inactive
N#Cc1c(SCc2ccc(Cl)cc2)sc(C(=O)c2ccccc2)c1N	none
